# Laboratory results published in ChEMBL document CHEMBL2057186, “Application of the bicyclo[1.1.1]pentane motif as a nonclassical phenyl ring bioisostere in the design of a potent and orally active γ-secretase inhibitor” (J Med Chem, 2012).
# What was measured:
# [1] = Oral bioavailability in Sprague-Dawley rat at 5 mg/kg; assay type: ADME, organism-based; conditions: in vivo
# In short: (§1)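 Female rats were dosed once, 1 mg/kg iv (2 mL/kg, 0.5 mg/mL) or 5 mg/kg po (10 mL/kg, 0.5 mg/mL). Vehicle was 40% (w/v) hydroxypropyl-β-cyclodextrin. Plasma was sampled to 24 h. Values are means ± SEM (n = 3).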
# [2] = Cmax in 129/sve mouse plasma at 30 mg/kg, po administered as single dose by LC-MS/MS analysis; assay type: ADME, organism-based; design: dose 30 mg/kg, route oral
# In short: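 Single-dose oral PK in wild-type male 129/sve mice. Formulation was 98% (v/v) Phosal 50 PG with 2% Tween 80. Compound was measured in plasma, brain and CSF. Values are means ± standard deviations (n = 4 or 5).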
# [3] = target: Cytochrome P450 2D6 (Homo sapiens, UniProt P10635); assay: Inhibition of CYP2D6 in human liver microsomes using dextromethorphan as substrate; assay type: ADME, Microsome
# Cytochrome P450 2D6, sequence (P10635 whole entry): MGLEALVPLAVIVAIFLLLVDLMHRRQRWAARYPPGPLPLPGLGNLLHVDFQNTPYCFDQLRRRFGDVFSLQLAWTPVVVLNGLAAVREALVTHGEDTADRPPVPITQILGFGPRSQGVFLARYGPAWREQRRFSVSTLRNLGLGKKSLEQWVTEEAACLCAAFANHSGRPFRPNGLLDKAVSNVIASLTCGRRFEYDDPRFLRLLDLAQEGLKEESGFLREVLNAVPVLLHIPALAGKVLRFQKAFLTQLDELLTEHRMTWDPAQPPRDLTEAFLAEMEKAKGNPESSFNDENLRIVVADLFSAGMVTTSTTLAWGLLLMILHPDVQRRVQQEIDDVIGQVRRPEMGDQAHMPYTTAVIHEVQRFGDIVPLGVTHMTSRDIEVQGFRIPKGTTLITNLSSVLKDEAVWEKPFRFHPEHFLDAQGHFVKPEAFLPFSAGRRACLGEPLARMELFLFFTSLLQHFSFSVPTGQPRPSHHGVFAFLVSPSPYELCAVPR
# [4] = system: Mus musculus; assay: Antialzheimer activity in 129/sve mouse assessed as reduction in amyloid beta40 level in CSF at 30 mg/kg, po administered as single dose measured at 1 hr by ELISA relative to vehicle treated control; assay type: functional; design: scale not given: the % may be the effect or the level left
# In short: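 Wild-type male 129/sve mice received a single oral dose in Phosal 50 PG/Tween 80 vehicle. Aβ40 was measured in brain, CSF and plasma and Aβ42 in brain over a time course. Levels are expressed as % of vehicle-treated animals. Values are mean ± SEM, n = 5 or 8 per time point.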
# [5] = Ratio of drug level in brain to plasma in 129/sve mouse at 30 mg/kg, po administered as single dose by LC-MS/MS analysis; assay type: ADME, organism-based; design: dose 30 mg/kg, route oral; conditions: read-out: BPR
# In short: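 Wild-type male 129/sve mice were dosed orally once in 98% Phosal 50 PG/2% Tween 80. Brain/plasma ratio was taken as AUC_brain/AUC_plasma, using mean-concentration AUCs from a nonserial design.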
# [6] = Plasma clearance in Sprague-Dawley rat at 1 mg/kg, iv; assay type: ADME, organism-based; design: dose 1 mg/kg, route intravenous; in short: as §1
# [7] = target: T1, Cytochrome P450 1A2 (Homo sapiens, UniProt P05177); assay: Inhibition of CYP1A2 in human liver microsomes using tacrine as substrate; assay type: ADME, Microsome
# T1 sequence (P05177 whole entry): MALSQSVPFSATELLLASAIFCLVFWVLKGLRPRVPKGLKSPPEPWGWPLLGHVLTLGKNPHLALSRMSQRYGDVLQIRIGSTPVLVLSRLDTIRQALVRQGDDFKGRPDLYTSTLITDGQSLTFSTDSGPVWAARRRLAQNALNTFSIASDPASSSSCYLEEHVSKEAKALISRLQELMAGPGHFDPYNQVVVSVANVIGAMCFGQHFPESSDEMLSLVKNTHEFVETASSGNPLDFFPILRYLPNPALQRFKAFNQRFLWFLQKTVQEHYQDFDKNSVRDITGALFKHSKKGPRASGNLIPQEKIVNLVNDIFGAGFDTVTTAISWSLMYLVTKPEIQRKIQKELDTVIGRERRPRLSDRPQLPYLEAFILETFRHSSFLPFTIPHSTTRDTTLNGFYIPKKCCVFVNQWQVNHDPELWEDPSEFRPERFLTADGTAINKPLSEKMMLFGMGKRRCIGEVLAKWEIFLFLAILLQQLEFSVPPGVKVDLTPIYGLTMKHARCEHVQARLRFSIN
# [8] = Ratio of fraction unbound in brain to fraction unbound in plasma in Sprague-Dawley rat; assay type: ADME
# [9] = system: Hepatocyte; assay: Apparent total intrinsic clearance in human hepatocytes assessed per million cells; assay type: ADME, cell-based
# [10] = Kinetic solubility of the solubility of the compound at pH 6.5; assay type: physicochemical; conditions: buffer, read-out: Kinetic_solubility
# In short: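 Kinetic solubility was measured in aqueous buffer at pH 6.5.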
# [11] = AUC (last) in 129/sve mouse plasma at 30 mg/kg, po administered as single dose by LC-MS/MS analysis; assay type: ADME, organism-based; design: dose 30 mg/kg, route oral, time 0 - last
# In short: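 Wild-type male 129/sve mice received a single oral dose in 98% (v/v) Phosal 50 PG / 2% Tween 80. Drug was measured in plasma, brain and CSF. Study was nonserial, so AUC came from mean matrix concentrations at each time point. Values are mean ± SD (n = 4 or 5).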
structure (smiles),measurement,setting,value
NC(=O)[C@@H](CCC(F)(F)F)N(CC12CC(c3ncon3)(C1)C2)S(=O)(=O)c1ccc(Cl)cc1,bioavailability,[1],100%
same,Cmax,[2],6.48 µM
same,inhibition (INH),[3],Not Active
same,Activity,[4],64%
same,Kp,[5],0.84
same,clearance,[6],13.3 mL/min/kg
same,inhibition (INH),[7],Not Active
same,Ratio,[8],0.34
same,CLt/F,[9],< 3.8 µL/min
same,solubility kinetic,[10],216 µM
same,AUC(0-t),[11],14.3 µM·h
